Screens deposited in PubChem BioAssay by several laboratories.
Compounds with a hit are over-represented: about 4.3% of the library has one in this group of screens.
NF-kB expr up: raises NF-kB expression in human neuronal cells; NF-kB reporter expression; active compounds read high; fold change at 12.5 µM; 190,000 tested, 1.6% active; in the data active = fold change above about 3.3
FLuc inhib CS: Photinus pyralis luciferase inhibition counter-screen; AID 1006; inhibition, % at 10 µM; ATPLite firefly luciferase biochemical luminescence, 10 min; P08659; 200,000 tested, 1.5% active;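 active = inhibition above about 50% when tested at 10 µM, limit read from the data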
Target sequence (P08659 whole entry, looked up): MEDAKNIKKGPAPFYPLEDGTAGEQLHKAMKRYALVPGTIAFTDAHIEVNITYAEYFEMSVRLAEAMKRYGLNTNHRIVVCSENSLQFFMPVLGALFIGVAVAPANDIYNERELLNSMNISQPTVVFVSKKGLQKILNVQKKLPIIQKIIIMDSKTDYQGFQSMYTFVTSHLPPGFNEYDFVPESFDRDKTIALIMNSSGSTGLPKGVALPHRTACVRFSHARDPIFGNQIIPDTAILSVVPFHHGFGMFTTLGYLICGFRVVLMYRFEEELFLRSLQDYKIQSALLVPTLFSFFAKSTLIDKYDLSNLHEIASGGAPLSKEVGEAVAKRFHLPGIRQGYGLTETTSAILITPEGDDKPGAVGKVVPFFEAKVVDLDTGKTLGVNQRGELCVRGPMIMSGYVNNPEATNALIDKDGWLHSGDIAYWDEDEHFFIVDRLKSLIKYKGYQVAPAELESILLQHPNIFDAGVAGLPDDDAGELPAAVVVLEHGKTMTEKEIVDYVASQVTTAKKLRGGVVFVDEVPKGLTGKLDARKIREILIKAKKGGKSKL
STAT1 activator: increases IFN-gamma driven STAT1 reporter signal; NIH 3T3 STAT1-luciferase reporter, luminescence; 100% = IFN-gamma alone, no compound; activation (% of control), % at 5.5 µM; 200,000 tested, 2.6% active;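 active = activation above the screen-wide mean activation plus 3 SD, cut at about 130% in these data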;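 note: raw ratio to IFN-gamma control signal so 100% means no change and 0% no light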
APP 5'UTR act: activates APP 5'UTR luciferase reporter. 190,000 tested, 1% active. SH-SY5Y APP 5'UTR luciferase reporter, luminescence; zero percent = DMSO vehicle wells. activation, % at 2 µM;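 active = activation above a set limit, based on mean plus 3 SD of controls, cut at about 140% in these data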
FLuc stim CS: firefly luciferase counter-screen for stimulation assays; ATPlite luciferase biochemical, luminescence, 10 min; 0 = ATP-free wells, 1 = DMSO control; activation factor at 10 µM; P08659; 200,000 tested, under 10 active;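 active = luciferase activation factor, scaled between plate controls, of at least 2 with compound at 10 µM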
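System: cell-free luciferase reagent; medium: PBS as buffer for the ATP substrate; doses: test compounds dosed from 2 mM stocks in 100% DMSO; incubation: 10 min, room temperature; measured by: luminescence from luciferase reaction; read-out: luciferase activation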
* marks the source's active call; other numbers are inactive results; nt = no result shown.

SMILES	NF-kB expr up	FLuc inhib CS	STAT1 activator	APP 5'UTR act	FLuc stim CS
CCOC(=O)Cc1csc(NC(=O)c2c(-c3c(Cl)cccc3Cl)noc2C)n1	0.73	-10	96	23	1.1
Cc1cccc2sc(N(CCN(C)C)C(=O)/C=C/c3cccs3)nc12	1.4	-9	99	-1	1.1
CCN(CC)C(=O)c1sc2nc(-c3ccc(OC)cc3)cn2c1C	2.9	45	143*	117	0.6
COc1ccc(C(=O)N/N=C/c2ccc(OC)c(CN3CCc4cc(OC)c(OC)cc4C3C)c2)cc1 (stereo not drawn)	0.5	4	102	16	1
O=C(CCS(=O)(=O)c1ccc(Cl)cc1)NCCc1c[nH]c2ccccc12	0.93	-2	97	2	1
Cc1cc(C(=O)CSc2nnc(-c3ccco3)o2)c(C)n1-c1ccc2c(c1)OCCO2	0.82	-9	94	12	1.1
O=C(/C=C/c1ccco1)Nc1cccc(NC(=O)/C=C/c2ccco2)n1	0.65	52*	128	60	0.5
N/C(=N\OC(=O)c1ccc2c(c1)OCO2)c1ccc([N+](=O)[O-])cc1	1.7	15	129*	49	0.9
O=S(=O)(Nc1ccc(-c2csc(-c3ccccc3)n2)cc1)c1ccccc1	1.4	-5	104	14	1.1
COc1ccc(N2CC(NC(=O)NCCC(C)C)CC2=O)cc1 (stereo not drawn)	1.2	-5	105	-7	1.1
COc1cc(S(=O)(=O)N(C)C2CCCCC2)c(C)cc1C	1.1	-8	98	-1	1.1
COC(=O)c1[nH]c(=O)c2ccccc2c1O	1.1	-3	103	4	1
C/C(=N\NC(=O)c1ccccc1NC(=O)c1ccc(Cl)cc1)c1ccncc1	3.2	98*	11	62	0
O=c1c2cc(NC(=S)N3CCCCCC3)ccc2nc2n1CCCCC2	0.85	-8	90	-12	1.1
CCc1nnc(NC(=O)CSc2ccc(-c3nc4ccccc4[nH]3)cn2)s1	2.1	7	106	22	0.9
CCN(CC)c1ccc(/C=C2/C(=O)c3ccc(C(=O)O)cc3C2=O)cc1	2.5	92*	130*	7	0.1
O=C(Nc1ccccc1C(=O)N/N=C/c1ccco1)c1ccccc1	1	76*	95	10	0.2
NC(=O)C1CCN(c2nc(-c3ccc(Br)cc3)cs2)CC1	1.8	-4	131*	54	1
Cc1cc(/C=C\c2ccccc2)nc2ccccc12	1.3	68*	143*	130	0.3
Cn1c(=O)c2c(nc(SCC(=O)c3ccccc3F)n2C)n(C)c1=O	1.3	-1	98	3	1
O=S(=O)(NCc1cc(-c2ccccc2Cl)no1)c1ccccc1	1	-3	96	-21	1
COc1ccccc1C(=O)Nc1nc(-c2cccs2)c(NC(C)=O)s1	1.4	50*	120	45	0.5
COc1ccc(NC(=O)c2cc3ccccc3o2)cc1	5.3*	53*	146*	138*	0.5
c1ccc2nc(-c3ccc(N4CCOCC4)cc3)ccc2c1	2.4	88*	38	nt	0.1
Cc1nc(NC(=O)CSc2ccc(-c3nc4ccccc4[nH]3)cn2)sc1C	1.2	-2	115	39	1
SMILES	NF-kB expr up	FLuc inhib CS	STAT1 activator	APP 5'UTR act	FLuc stim CS
CCN(C(=S)Nc1ccc(C(C)=O)cc1)C1CCCCC1	0.89	-2	97	28	1
O=C(O)c1ccccc1C(=O)NNc1cccc(Cl)n1	1.3	0	116	155*	1
COc1cc(C(=O)Nc2nc(-c3cccs3)cs2)cc(OC)c1OC	0.35	2	104	19	1
Cc1ccc(CC(=O)Nc2nc3ccccc3s2)cc1	2.1	-3	118	34	1
COc1ccc(/C(C)=N/Nc2ccc(F)cc2F)c(O)c1	1.2	3	133*	32	1
CCOC(=O)c1ccc(N=Nc2c(C)c(C#N)c(O)[nH]c2=O)cc1	3.6*	0	101	135*	1
Cc1cc(C)n(CC(=O)N2CCCC(C(=O)c3cccc(OC(C)C)c3)C2)n1 (stereo not drawn)	0.92	-10	89	-1	1.1
CCOc1ccc(NC(=O)Nc2ccc(Br)cn2)cc1	1.9	-4	145*	50	1
COc1ccccc1NC(=O)c1ccc(-c2ccccc2[N+](=O)[O-])o1	1.9	20	150*	46	0.8
O=C(O)CC(NC(=O)c1ccncc1)c1ccccc1 (stereo not drawn)	1.1	0	102	-29	1
COc1ccc(CCN=C(N)NS(=O)(=O)c2ccc(C)c(C)c2)cc1	0.99	-1	98	4	1
COc1ccc(-n2nc([N+](=O)[O-])c(=NCc3cccnc3)n2O)cc1	2.7	-3	149*	48	1
COc1cccc2c1OCC(CN1CCN(CCC(C)C)C(CCO)C1)=C2 (stereo not drawn)	0.95	-9	95	-19	1.1
COc1ccccc1-c1nc(-c2ccc(Br)o2)no1	6.7*	30	157*	218*	0.7
Cc1occc1C(=O)NNC(=S)Nc1ccccc1C(F)(F)F	0.95	-3	133*	108	1
O=C(CCS(=O)(=O)c1ccccc1)Nc1cccc(-c2nc3ccccc3s2)c1	3.7*	27	114	111	0.7
COc1cc(/C=N/Nc2nc(C)cc(=O)[nH]2)ccc1OC(=O)c1cccnc1	1.1	2	106	2	1
Clc1cc(Cl)c2nc(N3CCCCC3)sc2c1	3.3*	9	124	63	0.9
COc1ccc(C(CC(=O)Nc2nccs2)n2cccc2)cc1 (stereo not drawn)	4.5*	26	156*	194*	0.7
COc1ccc(-c2noc(-c3ccc4c(c3)OCO4)n2)cc1	3.9*	48	122	23	0.5
Cc1cc(-c2ccccc2)nc(=O)[nH]1	0.98	-5	98	5	1.1
Cc1ccccc1C1CC(c2cccs2)Nc2nnnn21 (stereo not drawn)	1.3	-3	95	10	1
CCOCCOCN(C#N)c1nc(OC)nc(N(C)C)n1	1	-4	96	1	1
Cc1cc(-c2ccc(C(=O)O)s2)cnc1N	2.1	3	129*	27	1
COc1ccc(C/C(=N\O)c2ccc(OC)cc2)cc1	1.4	-7	110	6	1.1
Nc1ccc2nc(-c3ccccc3)sc2c1	2.1	90*	61	108	0.1
CCc1ccccc1NC(=O)CN(C)C(=O)CSc1nn(-c2ccccc2)c(=S)s1	1.1	-1	97	17	1
Cn1nccc1C(=O)Nc1ccc2c(c1)OCCO2	2.1	44	116	68	0.6
CCCn1c(SCC(=O)c2cc(C)c(C)cc2C)n[nH]c1=O	1	-7	94	0	1.1
